Here are results for three compounds from PMC8861424 (Molecular Therapy Oncolytics, 2022).

The test system of one data set is KDR, FLT3, and C-Kit. As to the kind of experiment: KINOMEscan IC50 compared with sunitinib. The format is binding, human.
The subject of another data set is 786-O. As to the kind of experiment: Cancer cell proliferation assay. The format is cell-based. Conditions: Homo sapiens, 786-0, 72 h, read-out: IC50, cell proliferation.
In another data set the test system is A549. The data set is described as follows: Cancer cell proliferation assay. Conditions: Homo sapiens, A549, 72 h, read-out: IC50, cell proliferation. Format: cell-based.
The target in another data set is C-Kit (Homo sapiens, UniProt P10721). The data set is described as follows: KINOMEscan competition kinase binding assay.
Data set [1] deals with VEGF165-induced Primary HUVECs. As to the kind of experiment: VEGF165-induced HUVEC proliferation. The format is cell-based. Conditions: Homo sapiens, 72 h, read-out: IC50, cell proliferation.
The next data set deals with HT-29 xenograft tumors. As to the kind of experiment: Mouse xenograft tumor growth. As to conditions: HT-29-cell-derived xenograft models; oral. The format is in vivo. In outline:
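Two-step HT-29 xenograft in BALB/c nude mice. First, 5 × 10⁶ cells injected subcutaneously and grown to 100–300 mm³. Tumors then excised, minced into 1 mm³ pieces and implanted in the flank of new mice, then grown to 100–300 mm³. […] Oral dosing for 3–4 weeks. Percent tumor growth inhibition calculated. Study repeated once.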

Another data set deals with PDGFRβ (Homo sapiens, UniProt P09619). As to the kind of experiment: KINOMEscan competition kinase binding assay.
The next data set relates to HT-29. As to the kind of experiment: Cancer cell proliferation assay. Format: cell-based. Conditions: Homo sapiens, HT-29, 72 h, read-out: IC50, cell proliferation.
The next data set concerns BxPC-3. As to the kind of experiment: Cancer cell proliferation assay. Conditions: Homo sapiens, BXPC-3, 72 h, read-out: IC50, cell proliferation. Format: cell-based.
Data set [2] deals with Primary HUVECs. As to the kind of experiment: In vitro HUVEC tube formation assay. Conditions: at both 50 and 100 nM; VEGF165 30 ng/mL, 3 h. Format: cell-based, human.
The subject of the next data set is MV-4-11 xenograft tumors. The data set is described as follows: Mouse xenograft tumor growth. The format is in vivo. As to conditions: oral. Put shortly:
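Male athymic BALB/c nude mice, 6 weeks old, injected subcutaneously with 5 × 10⁶ MV-4-11 cells in the flank next to the right forelimb. […] Oral dosing at various doses for 3–4 weeks. Percent tumor growth inhibition calculated. Study repeated twice. Mean ± SD; ANOVA/t test.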

The nature of data set [3]: Body weight and tolerability in xenograft mice. Format: in vivo, mouse.
A further data set deals with CNV lesions. As to conditions: laser-induced CNV rat model; oral administration; cited from earlier work.
Data set [4] deals with KDR phosphorylation of HUVECs. As to the kind of experiment: VEGF-induced KDR phosphorylation of HUVECs. The format is cell-based, human. Conditions: Figure S1.
The conditions of data set [5]: compared with other TKIs; cited from earlier work.
The target in the next data set is FLT3 (Homo sapiens, UniProt P36888). As to the kind of experiment: KINOMEscan competition kinase binding assay.
Data set [6] concerns VEGF165-induced HUVEC cell lines. As to the kind of experiment: VEGF165-induced HUVEC proliferation. As to conditions: Homo sapiens, 72 h, read-out: IC50, cell proliferation. Format: cell-based.
In another data set the test system is A549 xenograft tumors. As to the kind of experiment: Mouse xenograft tumor growth. Format: in vivo. As to conditions: dose-dependent (abstract only).
Data set [7] concerns choroidal neovascularization. The data set is described as follows: Matrigel-induced choroidal neovascularization model. The format is in vivo. As to conditions: rat, days 10-20 after Matrigel injection, n = 6. In outline:
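Rats anesthetized with ketamine (40 mg/kg IP) and xylazine (6 mg/kg IP), then given a subretinal injection of 1.2 μL Matrigel diluted 3:1 with PBS. Test compound at 10 or 30 mg/kg on days 10–20 after injection; controls untreated. Rats perfused with PBS, DiI and 4% paraformaldehyde. Eyes cut in 100 μm serial sections and viewed by confocal microscopy. CNV area = summed section width × thickness. Mean ± SD; ANOVA/t test.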

For another data set, the system named is MV-4-11. As to the kind of experiment: Cancer cell proliferation assay. Format: cell-based. Conditions: Homo sapiens, MV4-11, 72 h, read-out: IC50, cell proliferation.
Data set [8] concerns microvessel density (CD31). As to the kind of experiment: Microvessel density by CD31 immunofluorescent staining in xenograft models. The format is in vivo, mouse. As to conditions: for microvessel density (MVD), CD31 staining: mouse xenograft models. In outline:
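Xenograft tumor paraffin sections (8 μm) rehydrated and treated 30 min in Tris/EDTA, then blocked with PBS/0.3% Triton X. Primary rabbit anti-mouse CD31 (1:100) at 4°C overnight. Secondary Alexa Fluor 488 goat anti-rabbit IgG (1:50) for 2 h. MVD quantified from fluorescence images: five slides, four ×200 fields each.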

The test system of a further data set is ABCG2. As to conditions: cited from earlier work.
For data set [9], the system named is Primary HUVECs. The data set is described as follows: HUVEC proliferation without VEGF165. Format: cell-based. Conditions: Homo sapiens, 72 h, read-out: IC50, cell proliferation. In outline: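 HUVECs grown in F-12 with 10% FBS, 18 U/mL heparin and 30 μg/mL ECGS. Seeded at 10,000 cells/well in triplicate and left to adhere overnight, then starved 24 h in 0.1% FBS. Test compound at 0.8, 3, 11.8, 46.8 and […] in 0.1% FBS, with no VEGF165 added. MTS absorbance read at 490 nm after 72 h. IC50 = concentration halving absorbance versus control.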

The next data set has as its system HCT-116. The data set is described as follows: Cancer cell proliferation assay. Conditions: Homo sapiens, HCT-116, 72 h, read-out: IC50, cell proliferation. Format: cell-based.
In the next data set the test system is A375. The data set is described as follows: Cancer cell proliferation assay. The format is cell-based. Conditions: Homo sapiens, A-375, 72 h, read-out: IC50, cell proliferation.

Chain of FLT3 (P36888 27-993): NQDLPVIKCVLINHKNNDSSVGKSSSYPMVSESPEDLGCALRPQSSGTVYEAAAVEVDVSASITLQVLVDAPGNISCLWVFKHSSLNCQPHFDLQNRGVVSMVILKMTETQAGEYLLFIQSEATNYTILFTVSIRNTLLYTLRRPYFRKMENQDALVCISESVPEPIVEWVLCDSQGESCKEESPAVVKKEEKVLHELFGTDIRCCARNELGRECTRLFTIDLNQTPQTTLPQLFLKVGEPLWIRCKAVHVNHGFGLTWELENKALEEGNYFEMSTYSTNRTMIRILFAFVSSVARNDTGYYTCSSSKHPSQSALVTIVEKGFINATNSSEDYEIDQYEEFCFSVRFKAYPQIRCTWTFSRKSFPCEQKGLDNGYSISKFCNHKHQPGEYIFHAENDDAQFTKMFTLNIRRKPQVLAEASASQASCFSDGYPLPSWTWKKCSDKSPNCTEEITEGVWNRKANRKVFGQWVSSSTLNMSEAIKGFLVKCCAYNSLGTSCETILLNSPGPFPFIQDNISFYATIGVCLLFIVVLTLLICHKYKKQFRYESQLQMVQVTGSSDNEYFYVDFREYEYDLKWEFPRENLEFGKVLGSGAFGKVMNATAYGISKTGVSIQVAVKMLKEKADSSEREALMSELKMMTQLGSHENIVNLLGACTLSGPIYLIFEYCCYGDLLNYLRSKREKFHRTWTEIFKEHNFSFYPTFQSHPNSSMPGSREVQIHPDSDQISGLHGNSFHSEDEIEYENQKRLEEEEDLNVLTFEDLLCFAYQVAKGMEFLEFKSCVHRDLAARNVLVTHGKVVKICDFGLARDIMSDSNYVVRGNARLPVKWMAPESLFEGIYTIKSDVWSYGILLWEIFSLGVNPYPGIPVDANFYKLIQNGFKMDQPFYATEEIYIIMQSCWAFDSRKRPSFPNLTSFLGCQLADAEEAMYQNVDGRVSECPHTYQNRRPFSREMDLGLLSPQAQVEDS
Chain of C-Kit (P10721 26-976): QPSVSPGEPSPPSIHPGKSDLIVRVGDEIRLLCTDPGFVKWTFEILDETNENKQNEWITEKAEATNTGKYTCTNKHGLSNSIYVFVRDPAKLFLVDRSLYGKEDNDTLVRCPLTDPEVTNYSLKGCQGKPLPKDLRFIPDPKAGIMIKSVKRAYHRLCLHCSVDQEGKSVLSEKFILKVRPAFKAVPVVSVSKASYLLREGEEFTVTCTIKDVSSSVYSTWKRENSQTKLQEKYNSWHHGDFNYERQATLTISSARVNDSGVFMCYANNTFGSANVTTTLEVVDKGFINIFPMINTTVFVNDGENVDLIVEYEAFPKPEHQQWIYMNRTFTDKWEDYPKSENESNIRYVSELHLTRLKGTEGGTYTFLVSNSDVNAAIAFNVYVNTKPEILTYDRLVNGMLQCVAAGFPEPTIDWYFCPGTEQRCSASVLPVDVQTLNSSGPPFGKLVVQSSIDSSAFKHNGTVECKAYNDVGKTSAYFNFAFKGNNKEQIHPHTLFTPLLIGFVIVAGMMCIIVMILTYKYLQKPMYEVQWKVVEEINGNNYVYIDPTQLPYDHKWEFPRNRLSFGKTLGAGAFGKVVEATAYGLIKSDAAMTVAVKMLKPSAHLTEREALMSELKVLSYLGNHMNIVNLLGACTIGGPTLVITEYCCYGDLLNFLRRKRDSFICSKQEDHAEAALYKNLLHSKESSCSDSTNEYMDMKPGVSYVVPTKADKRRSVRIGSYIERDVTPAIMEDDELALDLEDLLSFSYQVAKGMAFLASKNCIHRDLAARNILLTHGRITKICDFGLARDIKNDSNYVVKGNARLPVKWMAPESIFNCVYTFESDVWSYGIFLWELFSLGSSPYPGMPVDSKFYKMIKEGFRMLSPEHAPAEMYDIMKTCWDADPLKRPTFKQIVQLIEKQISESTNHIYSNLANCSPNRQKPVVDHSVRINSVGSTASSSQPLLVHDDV
Chain of PDGFRβ (P09619 33-1106): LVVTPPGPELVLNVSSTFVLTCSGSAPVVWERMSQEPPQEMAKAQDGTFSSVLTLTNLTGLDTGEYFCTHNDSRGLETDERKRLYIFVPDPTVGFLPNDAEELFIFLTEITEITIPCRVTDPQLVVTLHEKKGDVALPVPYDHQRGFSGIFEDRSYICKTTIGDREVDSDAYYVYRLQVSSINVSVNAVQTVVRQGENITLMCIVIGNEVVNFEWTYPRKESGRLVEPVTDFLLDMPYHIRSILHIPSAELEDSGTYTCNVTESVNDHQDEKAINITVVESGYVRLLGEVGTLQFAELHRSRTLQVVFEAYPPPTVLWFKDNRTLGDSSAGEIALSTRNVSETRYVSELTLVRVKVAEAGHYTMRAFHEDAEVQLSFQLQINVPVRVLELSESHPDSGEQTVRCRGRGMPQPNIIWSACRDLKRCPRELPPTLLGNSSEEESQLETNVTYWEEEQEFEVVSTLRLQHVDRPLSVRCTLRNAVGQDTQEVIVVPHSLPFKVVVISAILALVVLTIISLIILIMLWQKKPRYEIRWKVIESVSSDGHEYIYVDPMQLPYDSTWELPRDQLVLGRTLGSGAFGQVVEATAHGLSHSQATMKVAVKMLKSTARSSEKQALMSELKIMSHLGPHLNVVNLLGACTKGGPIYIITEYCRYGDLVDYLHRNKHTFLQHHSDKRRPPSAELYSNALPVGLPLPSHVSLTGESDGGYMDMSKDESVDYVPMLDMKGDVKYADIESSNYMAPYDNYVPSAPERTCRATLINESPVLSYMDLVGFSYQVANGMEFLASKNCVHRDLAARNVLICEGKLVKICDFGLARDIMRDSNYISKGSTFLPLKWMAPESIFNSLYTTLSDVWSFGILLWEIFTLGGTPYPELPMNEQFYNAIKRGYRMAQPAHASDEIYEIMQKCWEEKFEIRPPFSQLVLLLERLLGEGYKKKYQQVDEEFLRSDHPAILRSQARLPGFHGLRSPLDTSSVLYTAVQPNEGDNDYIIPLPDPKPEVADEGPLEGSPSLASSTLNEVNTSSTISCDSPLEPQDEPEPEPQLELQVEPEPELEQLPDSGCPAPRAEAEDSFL

As to `Cc1[nH]c(/C=C2\C(=O)Nc3ccc(F)cc32)c(C)c1C(=O)N[C@H]1CCN(C(=O)N(C)C)C1` [Vorolanib], the “IC50 fold lower than those of sunitinib” value in the data set with KDR, FLT3, and C-Kit was 4.7- to 15.4 fold. For the same compound, the IC50 in the data set with 786-O was greater than 9000 nM; in the data set with A549, greater than 9000 nM; at C-Kit, 0.14 nM; in data set [1] it was 92.4 nM; at PDGFRβ, 0.13 nM; with HT-29 it was greater than 9000 nM. Further, the IC50 in the data set with BxPC-3 was greater than 9000 nM; on FLT3, 0.63 nM; in [6], 64.1 nM; in the data set with MV-4-11, 140 nM; with Primary HUVECs [9] it was greater than 2000 nM; with HCT-116, greater than 9000 nM. In addition, the IC50 with A375 was greater than 9000 nM. For the same compound, the efficacious dose in the data set with HT-29 xenograft tumors is reported as 40–160 mg/kg bid. In the data set on Primary HUVECs [2], the “VEGF165-induced tube formation of HUVECs” value is on record as “inhibited the VEGF165-induced tube formation of HUVECs, in vitro, with inhibitory strengths comparable with that of sunitinib”. The tumor growth inhibition entry in the data set with MV-4-11 xenograft tumors (10 mg/kg bid) is given as “began to show significant inhibition”. Moreover, in the data set with MV-4-11 xenograft tumors (80 mg/kg bid), the tumor regression result is listed as “tumors completely disappeared”. Moreover, in [3] (orally administered vorolanib), the “body weight loss / toxicity” value is recorded as “no obvious body weight loss or other significant toxicity observed”. Moreover, in the data set on CNV lesions, the CNV lesions entry was “could reduce CNV lesions”. Further, the “VEGF-induced KDR phosphorylation of HUVECs” value in [4] is reported as “inhibited the VEGF-induced KDR phosphorylation of HUVECs”. Besides, in data set [5], the half-life entry was “shorter half-life”. The tissue accumulation result in [5] is reported as “limited tissue accumulation”. In addition, the tumor growth entry in the data set with A549 xenograft tumors is on record as “inhibited tumor growth”. Further, the figures for the CNV area in data set [7] (10 mg/kg) and in data set [7] (30 mg/kg) were 493.58 ± 317.17 × 10^3 μm^2 and 357.70 ± 276.97 × 10^3 μm^2, respectively. For the same compound, the “microvessel density (MVD) inhibitory activity” value in [8] (high-dose vorolanib 160 mg/kg twice daily [bid]) is on record as “comparable with sunitinib”. In addition, in data set [8], the “microvessel density (MVD), CD31 staining” value is on record as “suppressed the MVD of the mouse in a dose-dependent manner”. In addition, the “drug efflux function of ABCG2” value in the data set with ABCG2 is on record as “inhibition of the drug efflux function of ABCG2”.
Turning to `CCN(CC)CCNC(=O)c1c(C)[nH]c(/C=C2\C(=O)Nc3ccc(F)cc32)c1C` [Sunitinib, reference compound], the IC50 with 786-O was 6040 nM; in the data set with A549 it was 4430 nM; in data set [1], 12.6 nM; with HT-29, 4420 nM; in the data set on BxPC-3, 4960 nM; in [6], 39.8 nM. Moreover, the figures for the IC50 with MV-4-11, with HCT-116 and with A375 were 14.8 nM, 2520 nM and 2880 nM, respectively. In addition, the body weight loss result in [3] (40 mg/kg qd) is listed as “severe body weight loss”. The “microvessel density (MVD), CD31 staining” value in [8] was “significantly inhibited”.
Turning to `CN[C@@H]1C[C@H]2O[C@@](C)([C@@H]1OC)n1c3ccccc3c3c4c(c5c6ccccc6n2c5c31)C(=O)NC4` [Staurosporine, reference compound], the IC50 with Primary HUVECs [9] is 8.12 nM.
